Data from ChEMBL document CHEMBL4680339, “Synthesis and bioevaluation of N-(3,4,5-trimethoxyphenyl)-1H-pyrazolo[3,4-b]pyridin-3-amines as tubulin polymerization inhibitors with anti-angiogenic effects” (Bioorg Med Chem, 2021).

Experiments:
MCF7 = assay: Antiproliferative activity against human MCF7 cells assessed as reduction in cell growth incubated for 72 hrs by MTT assay; type: functional, cell-based; conditions: MCF7, 72 h
In short: (§1)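 Log-phase cells seeded at 5 × 10³/well and grown 24 h, then exposed to graded compound concentrations for 72 h. MTT (5 mg/mL) added for 4 h; formazan dissolved in DMSO and absorbance read at 490 nm. IC50 calculated from growth inhibition; means ± SD of triplicate experiments.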

WI-38 = assay: Cytotoxicity against human WI-38 cells assessed as reduction in cell growth incubated for 72 hrs by MTT assay; type: cell-based; conditions: WI-38, 72 h; in short: as §1
HeLa = assay: Antiproliferative activity against human HeLa cells assessed as reduction in cell growth incubated for 72 hrs by MTT assay; type: functional, cell-based; in short: as §1
A549 = assay: Antiproliferative activity against human A549 cells assessed as reduction in cell growth incubated for 72 hrs by MTT assay; type: functional, cell-based; conditions: A549, 72 h; in short: as §1
HepG2 = assay: Antiproliferative activity against human HepG2 cells assessed as reduction in cell growth incubated for 72 hrs by MTT assay; type: functional, cell-based; conditions: HepG2, 72 h; in short: as §1
HCT-116 = assay: Antiproliferative activity against human HCT-116 cells assessed as reduction in cell growth incubated for 72 hrs by MTT assay; type: functional, cell-based; conditions: HCT-116, 72 h; in short: as §1
Sus scrofa = organism: Sus scrofa; assay: (§2) Inhibition of pig brain tubulin polymerization by spectrophotometric method; type: tissue-based
In short: (§3)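 Pig brain tubulin, purified by three assembly/disassembly cycles and phosphocellulose chromatography, mixed with compound at various concentrations. Buffer: PEM (100 mM PIPES, 1 mM MgCl₂, 1 mM EGTA) with 1 mM GTP and 5% glycerol. Polymerization followed at 37 °C by light scattering at 340 nm; plateau absorbance used for calculation.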

[1] = as §2; type: tissue-based, Sus scrofa; in short: as §3

| Structure (SMILES) | IC50 (MCF7) | IC50 (HeLa) | IC50 (A549) | IC50 (HepG2) | IC50 (HCT-116) | IC50 [1] | IC50 (WI-38) | inhibition (Sus scrofa) |
| --- | --- | --- | --- | --- | --- | --- | --- | --- |
| COc1ccc2c(Nc3cc(OC)c(OC)c(OC)c3)nn(C(C)C)c2n1 | 13.2 µM | 12.8 µM | 31.9 µM | 20 µM | 12 µM |  | 4.32 µM |  |
| COc1ccc2c(Nc3cc(OC)c(OC)c(OC)c3)nn(-c3ccccc3)c2n1 | > 50 µM | 22.5 µM | > 50 µM | 38.8 µM | > 50 µM |  | 12.6 µM |  |
| COc1ccc2c(N(c3cc(OC)c(OC)c(OC)c3)C3CCCC3)nn(C3CCCC3)c2n1 | > 50 µM | > 50 µM | > 50 µM | > 50 µM | > 50 µM |  | 138 µM |  |
| COc1ccc2c(N(CCF)c3cc(OC)c(OC)c(OC)c3)n[nH]c2n1 | 0.102 µM | 0.012 µM | 0.2 µM | 5.79 µM | 0.12 µM | 55.7 µM | 16.5 µM | Dose-dependent effect |
| COc1ccc2c(N(c3cc(OC)c(OC)c(OC)c3)C(C)C)n[nH]c2n1 | > 50 µM | 21.2 µM | > 50 µM | 24.5 µM | > 50 µM |  | 6.04 µM |  |

Further lines, with some results ahead:

| IC50 (MCF7) | IC50 (HeLa) | IC50 (A549) | IC50 (HepG2) | IC50 (HCT-116) | IC50 [1] | Structure (SMILES) | IC50 (WI-38) | inhibition (Sus scrofa) |
| --- | --- | --- | --- | --- | --- | --- | --- | --- |
| 0.81 µM | 0.7 µM | 31.2 µM | 9.64 µM | 16.7 µM |  | CCN(c1cc(OC)c(OC)c(OC)c1)c1n[nH]c2nc(OC)ccc12 | 8.03 µM |  |
| > 50 µM | 28.4 µM | 22.7 µM | > 50 µM | 26.2 µM |  | COc1ccc2c(N(c3cc(OC)c(OC)c(OC)c3)C3CCCC3)n[nH]c2n1 | 10.4 µM |  |
| 1.37 µM | 0.73 µM | > 50 µM | 6.26 µM | 5.97 µM |  | CCCN(c1cc(OC)c(OC)c(OC)c1)c1n[nH]c2nc(OC)ccc12 | 2.99 µM |  |
| 21.7 µM | 0.17 µM | 2.42 µM | 18.8 µM | 0.47 µM |  | COc1ccc2c(N(CC(F)F)c3cc(OC)c(OC)c(OC)c3)n[nH]c2n1 | 1.69 µM |  |
